From ChEMBL document CHEMBL4350961, “Discovery of Pyrrolo[3,2- d]pyrimidin-4-one Derivatives as a New Class of Potent and Cell-Active Inhibitors of P300/CBP-Associated Factor Bromodomain” (J Med Chem, 2019)
Activity calls are given as the source filed them.

Experiments:
[1] = molecular target: Serine/threonine-protein kinase 16 (Homo sapiens) (UniProt O75716); assay: Inhibition of human STK16 at 10 uM by radiometric method
Procedure, shortened: (§1)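 Kinase panel of 422 kinases screened by Eurofins KinaseProfiler at a single test-compound concentration of 10 µM.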

[2] = molecular target: TRAF2 and NCK-interacting protein kinase (Homo sapiens) (UniProt Q9UKE5); assay: Inhibition of human TNIK (1 to 367 residues) using RLGRDKYKTLRQIRQ as substrate measured after 40 mins in presence of [gamma33P]ATP by scintillation counting method
[3] = molecular target: Serine/threonine-protein kinase 35 (Homo sapiens) (UniProt Q8TDR2); assay: Inhibition of recombinant full length human CLIK1 at 10 uM using RSRSRSRSRSRSRSR as substrate measured after 40 mins in presence of [gamma33P]ATP by scintillation counting method
[4] = molecular target: PI3-kinase p110-alpha/p85-alpha (Homo sapiens) (UniProt P27986+P42336); assay: Inhibition of recombinant full-length human PI3K p110alpha/p85alpha at 10 uM using phosphatidylinositol-4, 5-bisphosphate as substrate measured after 40 mins by fluorescence assay; type: protein-complex assay
[5] = molecular target: Activin receptor type-1-like (Homo sapiens) (UniProt P37023); assay: Inhibition of recombinant human ALK1 (142 to end residues) at 10 uM using casein as substrate measured after 40 mins in presence of [gamma33P]ATP by scintillation counting method
Mus musculus = species: Mus musculus; assay: Inhibition of recombinant full-length mouse PI3K p110alpha/p65alpha (1 to 571 residues) at 10 uM using phosphatidylinositol-4, 5-bisphosphate as substrate measured after 40 mins by HTRF assay
[6] = molecular target: Transcription intermediary factor 1-alpha (Homo sapiens) (UniProt O15164); assay: Binding affinity to human N-terminal His-tagged TRIM24 assessed as change in melting temperature at 10 uM by SYPRO orange dye-based fluorescence assay
Procedure, shortened: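 Thermal shift with His-tagged human bromodomain at 2 μM final in 10 mM HEPES pH 7.5, 500 mM NaCl. Compound at 10 μM final with 0.1% DMSO; SYPRO Orange at 1:1000. Equilibrated 3 min at 25 °C, then heated from 25 to 95 °C at 1 °C/min. Melting temperature shift taken from fluorescence; at least duplicate.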

[7] = molecular target: Death-associated protein kinase 1 (Homo sapiens) (UniProt P53355); assay: Inhibition of recombinant human DAPK1 (1 to 296 residues) at 10 uM using KKLNRTLSFAEPG as substrate measured after 40 mins in presence of [gamma33P]ATP by scintillation counting method
Chain of Death-associated protein kinase 1 (Homo sapiens) (P53355 whole entry, looked up, the tested form may be a part): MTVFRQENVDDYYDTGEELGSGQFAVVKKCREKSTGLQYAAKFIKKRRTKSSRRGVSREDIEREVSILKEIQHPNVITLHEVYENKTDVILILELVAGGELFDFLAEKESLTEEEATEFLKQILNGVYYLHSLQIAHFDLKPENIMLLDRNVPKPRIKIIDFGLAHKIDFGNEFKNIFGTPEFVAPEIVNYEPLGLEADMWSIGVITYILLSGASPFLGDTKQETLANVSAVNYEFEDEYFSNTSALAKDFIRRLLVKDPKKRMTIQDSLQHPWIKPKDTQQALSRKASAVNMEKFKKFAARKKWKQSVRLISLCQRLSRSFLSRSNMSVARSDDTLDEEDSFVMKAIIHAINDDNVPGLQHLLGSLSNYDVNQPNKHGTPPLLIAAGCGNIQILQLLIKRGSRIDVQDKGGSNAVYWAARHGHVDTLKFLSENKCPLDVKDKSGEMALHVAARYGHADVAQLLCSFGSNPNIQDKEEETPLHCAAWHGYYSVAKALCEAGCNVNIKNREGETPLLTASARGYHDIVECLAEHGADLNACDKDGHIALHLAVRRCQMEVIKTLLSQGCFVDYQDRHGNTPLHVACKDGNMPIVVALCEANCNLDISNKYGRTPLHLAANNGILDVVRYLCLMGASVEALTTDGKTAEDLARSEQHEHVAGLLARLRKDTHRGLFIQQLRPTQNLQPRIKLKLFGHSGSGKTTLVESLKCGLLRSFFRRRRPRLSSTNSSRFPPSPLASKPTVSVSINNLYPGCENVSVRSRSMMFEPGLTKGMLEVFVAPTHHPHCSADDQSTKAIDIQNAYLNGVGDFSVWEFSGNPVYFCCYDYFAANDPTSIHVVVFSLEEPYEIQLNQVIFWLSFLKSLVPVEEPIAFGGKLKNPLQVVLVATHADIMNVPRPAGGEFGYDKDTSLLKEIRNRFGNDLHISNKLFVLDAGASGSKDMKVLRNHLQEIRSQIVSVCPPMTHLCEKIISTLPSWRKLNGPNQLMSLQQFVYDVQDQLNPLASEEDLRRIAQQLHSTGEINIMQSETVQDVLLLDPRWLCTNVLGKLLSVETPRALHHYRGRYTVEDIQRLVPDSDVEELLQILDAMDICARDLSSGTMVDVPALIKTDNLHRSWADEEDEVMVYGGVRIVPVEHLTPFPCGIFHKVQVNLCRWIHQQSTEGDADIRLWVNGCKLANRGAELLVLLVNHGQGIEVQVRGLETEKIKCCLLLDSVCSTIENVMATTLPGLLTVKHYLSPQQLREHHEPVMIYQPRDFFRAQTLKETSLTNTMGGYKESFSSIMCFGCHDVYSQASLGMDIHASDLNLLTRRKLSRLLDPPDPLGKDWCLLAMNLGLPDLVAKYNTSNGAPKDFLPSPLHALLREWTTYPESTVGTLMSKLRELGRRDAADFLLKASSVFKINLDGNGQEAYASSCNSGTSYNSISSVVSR

[8] = molecular target: Phosphatidylinositol 4-phosphate 3-kinase C2 domain-containing subunit alpha (Homo sapiens) (UniProt O00443); assay: Inhibition of recombinant human PI3KC2alpha (299 to end residues) at 10 uM using phosphatidylinositol as substrate measured after 40 mins by HTRF assay
Homo sapiens = species: Homo sapiens; assay: Inhibition of recombinant human EphB2 A848S/ K918E mutant (560 to end residues) at 10 uM using KTFCGTPEYLAPEVRREPRILSEEEQEMFRDFDYIADWC as substrate measured after 40 mins in presence of [gamma33P]ATP by scintillation counting method
[9] = molecular target: Serine/threonine-protein kinase Chk1 (Homo sapiens) (UniProt O14757); assay: Inhibition of recombinant full length human CHK1 at 10 uM using KKKVSRSGLYRSPSMPENLNRPR as substrate measured after 40 mins in presence of [gamma33P]ATP by scintillation counting method
[10] = molecular target: Phosphatidylinositol 4-phosphate 5-kinase type-1 alpha (Homo sapiens) (UniProt Q99755); assay: Inhibition of recombinant full-length human PIP5K1alpha at 10 uM using phosphatidylinositol 4-phosphate as substrate measured after 40 mins by HTRF assay
[11] = molecular target: Mitogen-activated protein kinase kinase kinase kinase 2 (Homo sapiens) (UniProt Q12851); assay: Inhibition of recombinant human GCK at 10 uM using myelin basic protein as substrate measured after 40 mins in presence of [gamma33P]ATP by scintillation counting method
Chain of Mitogen-activated protein kinase kinase kinase kinase 2 (Homo sapiens) (Q12851 whole entry): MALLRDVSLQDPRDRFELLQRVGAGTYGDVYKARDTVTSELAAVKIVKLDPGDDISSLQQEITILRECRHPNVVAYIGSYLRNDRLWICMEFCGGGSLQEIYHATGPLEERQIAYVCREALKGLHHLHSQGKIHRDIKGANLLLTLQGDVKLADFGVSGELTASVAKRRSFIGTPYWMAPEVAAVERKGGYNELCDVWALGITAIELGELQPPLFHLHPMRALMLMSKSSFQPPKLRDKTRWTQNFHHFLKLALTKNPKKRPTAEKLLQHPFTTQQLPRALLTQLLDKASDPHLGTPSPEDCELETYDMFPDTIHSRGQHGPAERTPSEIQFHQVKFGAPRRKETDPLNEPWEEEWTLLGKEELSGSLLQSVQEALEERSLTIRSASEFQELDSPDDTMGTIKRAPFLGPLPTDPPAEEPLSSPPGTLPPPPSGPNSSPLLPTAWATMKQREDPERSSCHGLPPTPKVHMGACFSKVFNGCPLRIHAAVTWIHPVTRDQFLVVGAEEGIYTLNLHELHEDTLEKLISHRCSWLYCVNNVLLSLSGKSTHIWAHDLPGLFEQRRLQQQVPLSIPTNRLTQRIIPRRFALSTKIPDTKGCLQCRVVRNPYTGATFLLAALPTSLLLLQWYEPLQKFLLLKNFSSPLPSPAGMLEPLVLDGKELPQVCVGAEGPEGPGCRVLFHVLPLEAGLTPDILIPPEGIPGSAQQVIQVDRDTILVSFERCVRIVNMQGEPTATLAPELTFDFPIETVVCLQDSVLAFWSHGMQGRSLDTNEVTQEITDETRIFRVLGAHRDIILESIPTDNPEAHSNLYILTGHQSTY

[12] = system: Epidermal growth factor receptor (Homo sapiens), P00533 [L858R,T790M]; assay: Inhibition of recombinant human EGFR T790M/L858R mutant (696 to end residues) at 10 uM using GGMEDIYFEFMGGKKK as substrate measured after 40 mins in presence of [gamma33P]ATP by scintillation counting method
[13] = molecular target: Mast/stem cell growth factor receptor Kit (Homo sapiens) (UniProt P10721); assay: Inhibition of recombinant human c-Kit (544 to end residues) at 10 uM using poly(Glu, Tyr) 4:1 as substrate measured after 40 mins in presence of [gamma33P]ATP by scintillation counting method
[14] = system: PI3-kinase p110-alpha/p85-alpha (Homo sapiens), P27986+P42336 [E542K]; assay: Inhibition of recombinant full-length human PI3K p110alpha/p85alpha E542K mutant at 10 uM using phosphatidylinositol-4, 5-bisphosphate as substrate measured after 40 mins by fluorescence assay; type: protein-complex assay
[15] = molecular target: Chromatin remodeling regulator CECR2 (Homo sapiens) (UniProt Q9BXF3); assay: Binding affinity to human partial length CECR2 (P423 to D543 residues) expressed in bacterial expression system at 1 uM by BROMOscan assay
Chain of Chromatin remodeling regulator CECR2 (Homo sapiens) (Q9BXF3 whole entry, looked up, the tested form may be a part): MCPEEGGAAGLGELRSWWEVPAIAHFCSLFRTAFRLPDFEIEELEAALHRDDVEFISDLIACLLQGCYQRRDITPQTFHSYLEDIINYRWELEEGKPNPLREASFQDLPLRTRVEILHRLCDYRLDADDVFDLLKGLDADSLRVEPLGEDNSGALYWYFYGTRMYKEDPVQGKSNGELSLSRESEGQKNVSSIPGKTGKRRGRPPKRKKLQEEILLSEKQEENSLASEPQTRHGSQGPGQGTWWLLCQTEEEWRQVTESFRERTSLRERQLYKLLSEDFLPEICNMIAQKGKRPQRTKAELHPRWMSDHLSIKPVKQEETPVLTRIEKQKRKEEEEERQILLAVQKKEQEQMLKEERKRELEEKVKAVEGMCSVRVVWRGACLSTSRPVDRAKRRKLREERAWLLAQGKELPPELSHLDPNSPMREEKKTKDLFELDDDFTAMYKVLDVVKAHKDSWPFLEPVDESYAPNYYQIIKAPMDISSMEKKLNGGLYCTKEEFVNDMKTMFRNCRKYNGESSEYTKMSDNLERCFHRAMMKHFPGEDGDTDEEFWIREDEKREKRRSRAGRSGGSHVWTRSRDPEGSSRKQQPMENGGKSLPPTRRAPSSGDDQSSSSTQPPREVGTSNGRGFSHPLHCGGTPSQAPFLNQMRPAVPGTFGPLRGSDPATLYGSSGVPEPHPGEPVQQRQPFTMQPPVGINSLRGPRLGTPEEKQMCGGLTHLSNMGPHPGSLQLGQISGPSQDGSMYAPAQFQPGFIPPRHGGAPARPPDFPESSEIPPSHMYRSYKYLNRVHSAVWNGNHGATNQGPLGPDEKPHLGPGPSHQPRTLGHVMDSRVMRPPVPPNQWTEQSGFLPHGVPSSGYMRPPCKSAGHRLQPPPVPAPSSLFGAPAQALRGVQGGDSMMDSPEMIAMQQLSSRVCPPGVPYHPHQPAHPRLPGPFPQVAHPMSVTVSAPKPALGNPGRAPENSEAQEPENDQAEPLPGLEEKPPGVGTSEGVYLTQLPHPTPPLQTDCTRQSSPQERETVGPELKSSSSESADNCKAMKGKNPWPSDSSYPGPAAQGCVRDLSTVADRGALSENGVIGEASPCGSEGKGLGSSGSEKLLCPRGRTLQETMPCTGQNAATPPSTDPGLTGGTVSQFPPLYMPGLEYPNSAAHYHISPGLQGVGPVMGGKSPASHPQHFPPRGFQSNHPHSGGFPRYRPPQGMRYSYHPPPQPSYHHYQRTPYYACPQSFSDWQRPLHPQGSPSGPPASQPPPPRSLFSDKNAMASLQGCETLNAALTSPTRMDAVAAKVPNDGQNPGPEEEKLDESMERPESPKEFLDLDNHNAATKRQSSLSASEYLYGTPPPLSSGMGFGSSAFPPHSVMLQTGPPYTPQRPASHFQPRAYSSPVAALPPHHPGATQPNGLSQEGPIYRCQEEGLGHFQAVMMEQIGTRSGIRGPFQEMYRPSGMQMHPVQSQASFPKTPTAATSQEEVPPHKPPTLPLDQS
Procedure, shortened: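 BROMOscan bromodomain cross-screen run by an outside service, compound at 1 µM against 32 recombinant bromodomains. Binding given as percent of control.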

[16] = system: Tyrosine-protein kinase ABL1 (Homo sapiens), P00519 [T315I]; assay: Inhibition of recombinant human ABL T315I mutant (27 to end residues) at 10 uM using EAIYAAPFAKKK as substrate measured after 40 mins in presence of [gamma33P]ATP by scintillation counting method
[17] = system: Epidermal growth factor receptor (Homo sapiens), P00533 [L858R]; assay: Inhibition of recombinant human EGFR L858R mutant (696 to end residues) at 10 uM using poly(Glu, Tyr) 4:1 as substrate measured after 40 mins in presence of [gamma33P]ATP by scintillation counting method
Chain of Epidermal growth factor receptor (Homo sapiens), P00533 [L858R] (P00533 whole entry L858R): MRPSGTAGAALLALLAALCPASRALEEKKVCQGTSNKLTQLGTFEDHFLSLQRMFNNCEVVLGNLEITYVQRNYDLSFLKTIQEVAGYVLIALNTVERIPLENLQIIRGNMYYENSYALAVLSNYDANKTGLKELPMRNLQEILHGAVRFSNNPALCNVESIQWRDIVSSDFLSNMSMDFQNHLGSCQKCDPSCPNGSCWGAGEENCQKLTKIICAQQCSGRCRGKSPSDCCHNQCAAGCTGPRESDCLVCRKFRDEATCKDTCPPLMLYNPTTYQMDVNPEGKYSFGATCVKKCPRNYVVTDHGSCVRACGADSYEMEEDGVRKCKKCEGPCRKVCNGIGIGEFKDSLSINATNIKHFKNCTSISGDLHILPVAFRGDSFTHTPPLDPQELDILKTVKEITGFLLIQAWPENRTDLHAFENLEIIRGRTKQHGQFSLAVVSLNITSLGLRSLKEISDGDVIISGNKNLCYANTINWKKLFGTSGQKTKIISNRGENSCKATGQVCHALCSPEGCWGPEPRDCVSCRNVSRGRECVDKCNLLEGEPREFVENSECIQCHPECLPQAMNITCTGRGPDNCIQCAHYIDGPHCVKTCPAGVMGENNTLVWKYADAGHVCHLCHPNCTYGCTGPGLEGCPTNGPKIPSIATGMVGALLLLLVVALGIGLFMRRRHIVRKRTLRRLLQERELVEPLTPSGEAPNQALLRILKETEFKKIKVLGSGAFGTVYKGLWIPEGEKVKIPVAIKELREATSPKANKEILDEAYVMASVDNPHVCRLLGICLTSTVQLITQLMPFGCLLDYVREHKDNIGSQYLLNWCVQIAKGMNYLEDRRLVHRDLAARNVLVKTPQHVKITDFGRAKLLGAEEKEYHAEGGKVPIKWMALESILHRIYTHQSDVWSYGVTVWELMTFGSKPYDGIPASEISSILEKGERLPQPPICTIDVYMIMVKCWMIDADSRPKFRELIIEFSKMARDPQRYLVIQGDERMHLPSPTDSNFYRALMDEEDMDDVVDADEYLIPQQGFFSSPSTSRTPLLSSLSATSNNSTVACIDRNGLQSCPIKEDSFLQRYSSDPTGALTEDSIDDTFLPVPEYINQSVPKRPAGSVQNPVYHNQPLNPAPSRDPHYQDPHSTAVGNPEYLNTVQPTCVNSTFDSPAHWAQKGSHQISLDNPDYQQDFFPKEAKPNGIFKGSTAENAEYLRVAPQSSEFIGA

[18] = molecular target: cGMP-dependent protein kinase 2 (Homo sapiens) (UniProt Q13237); assay: Inhibition of recombinant full-length human PRKG2 at 10 uM using KKLRRTLSFAEPG as substrate measured after 40 mins in presence of [gamma33P]ATP by scintillation counting method
[19] = molecular target: Phosphatidylinositol 3-kinase C2 domain-containing subunit gamma (Homo sapiens) (UniProt O75747); assay: Inhibition of recombinant human PI3KC2gamma (468 to 1203 residues) at 10 uM using phosphatidylinositol as substrate measured after 40 mins by HTRF assay
[20] = molecular target: Serine/threonine-protein kinase 25 (Homo sapiens) (UniProt O00506); assay: Inhibition of human STK25 (1 to 308 residues) using RLGRDKYKTLRQIRQ as substrate measured after 40 mins in presence of [gamma33P]ATP by scintillation counting method; procedure, shortened: as §1

CN1C[C@H](Nc2nc3cc[nH]c3c(=O)n2C)C[C@H](c2ccc3c(c2)OCCO3)C1
-0.3 °C: ΔTm [6]
active: Activity [15]
inactive: inhibition [1] | inhibition [2] | inhibition [3] | inhibition [4] | inhibition [5] | inhibition (Mus musculus) | inhibition [7] | inhibition [8] | inhibition (Homo sapiens) | inhibition [9] | inhibition [10] | inhibition [11] | inhibition [12] | inhibition [13] | inhibition [14] | inhibition [16] | inhibition [17] | inhibition [18] | inhibition [19] | inhibition [20]
